CHO parental Ca: ATP-evoked calcium signal inhibitors, parental CHO, primary screen, counter-screen for OX1R antagonist project, cell-based, fluorescence, Fluo-8 calcium dye; 330,000 tested, 0.63% active; inhibition, % at 5.6 µM; AID 463079, 2010; parental CHO-K1, ATP-induced calcium, Fluo-8 fluorescence;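 active means inhibition above that plate's mean sample inhibition plus 3 SD, cut at about 26% in these data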;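 further: 0% = ATP-challenged DMSO wells and 100% = DMSO wells without ATP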
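Assay system – parental CHO cells · Reagent – ATP stimulus · Detection – intracellular calcium via Fluo-8 no-wash fluorescent dye · Evaluation – percent inhibition of ATP-evoked calcium rise, normalized to controls · Controls – ATP wells versus no-ATP DMSO wells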
TAAR1 antagonist: human TAAR1 antagonists, primary screen, Fluo-8 calcium fluorescence, CHO RD-HGA16 cells. AID 624466, 2012. inhibition, % at 3 µM. 360,000 tested, 1.5% active. antagonist;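 active means inhibition above a per-plate cutoff, the mean inhibition of test compounds on that plate plus 3 SD, cut at about 49% in these data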;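 further: 0% = DMSO plus EC80 beta-PEA response and 100% = DMSO alone without agonist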
Target sequence (Q96RJ0 whole entry, looked up): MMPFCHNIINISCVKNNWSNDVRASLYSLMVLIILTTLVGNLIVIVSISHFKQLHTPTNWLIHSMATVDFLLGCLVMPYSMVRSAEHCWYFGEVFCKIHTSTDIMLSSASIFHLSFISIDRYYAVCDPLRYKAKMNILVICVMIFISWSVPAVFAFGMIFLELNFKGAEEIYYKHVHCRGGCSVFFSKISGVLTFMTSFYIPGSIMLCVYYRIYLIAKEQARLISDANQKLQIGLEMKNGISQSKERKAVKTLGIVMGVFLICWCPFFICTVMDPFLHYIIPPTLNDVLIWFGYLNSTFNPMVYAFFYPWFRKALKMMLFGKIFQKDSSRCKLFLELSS
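Test system: CHO RD-HGA16 cells bearing hTAAR1 | Reagent: β-PEA, EC80 | Compound dosing: 3 µM, single point | Schedule: Dye loading 75 min at 37 °C, then 30 min room temperature | Signal: Calcium fluorescence with Fluo-8 | Evaluation: Percent inhibition of PEA-evoked calcium signal, max/basal emission ratio | Control set: DMSO-only wells and EC80 β-PEA-stimulated wells | Repeats: Singlicate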
OX1R antag-1: OX1R (HCRTR1) antagonists, primary screen, fluorescence, CHO/OX1R cells, Fluo-8 calcium, orexin A; 330,000 tested, 0.43% active; inhibition, % at 5 µM; AID 434989, 2010; Fluo-8 calcium fluorescence;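 active means inhibition above its plate's threshold, mean inhibition of all tested compounds on the plate plus 3 SD, cut at about 37% in these data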;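 further: 0% = orexin A challenge wells and 100% = SB-334867-A antagonist wells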
GPR7 antag: GPR7 receptor antagonists, primary screen, cell-based, fluorescence, single concentration | GPR7-expressing cells, fluorescence antagonist assay | inhibition, % at 4.4 µM | Neuropeptides B/W receptor type 1 (Homo sapiens), P48145 | AID 1861, 2009 | 290,000 tested, 1.1% active; in the data active means inhibition above about 16%, passing the limit was not always enough;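 further: cells stimulated with the agonist NPW; 0% = agonist with vehicle and 100% = vehicle without agonist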
Target sequence (P48145 whole entry, looked up): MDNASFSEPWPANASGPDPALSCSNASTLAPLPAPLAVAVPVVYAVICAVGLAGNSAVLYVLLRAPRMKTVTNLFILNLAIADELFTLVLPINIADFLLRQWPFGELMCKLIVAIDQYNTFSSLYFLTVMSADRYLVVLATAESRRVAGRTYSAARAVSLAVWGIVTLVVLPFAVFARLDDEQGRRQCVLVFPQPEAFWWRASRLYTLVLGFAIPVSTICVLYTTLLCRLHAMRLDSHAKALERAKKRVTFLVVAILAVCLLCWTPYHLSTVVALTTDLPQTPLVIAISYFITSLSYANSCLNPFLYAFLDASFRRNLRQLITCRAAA
TAAR1 agonist: human TAAR1 agonists, primary screen, Fluo-8 calcium fluorescence, CHO RD-HGA16 cells; activation, % at 3 µM; AID 624467, 2012; 360,000 tested, 0.99% active; Trace amine-associated receptor 1 (Homo sapiens), Q96RJ0; vehicle wells 0%, saturating PEA agonist 100%;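 active means activation above the mean activation of all test compounds in the run plus 3 SD, cut at about 38% in these data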
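Repeats: no replicates (n 1) | Material: CHO-derived RD-HGA16 cells with stable Gα16 and human TAAR1 | Technique: Kinetic Fluo-8 calcium fluorescence | Schedule: 17-24 h seeding, 75 min 37 °C dye, 30 min RT | Evaluation: % activation from peak over basal fluorescence ratio, DMSO-to-PEA scaled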
OX1R antag-2: antagonists of human orexin 1 receptor (OX1R). Orexin/Hypocretin receptor type 1 (Homo sapiens), O43613. OX1R-expressing cells, FRET antagonist read-out. inhibition, % at 6.6 µM. 330,000 tested, 1.8% active. AID 485270, 2010; in the data active means inhibition mostly above about 38%, no sharp cut-off; inactive means mostly below about 40%;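 further: 0% = agonist challenge alone and 100% = reference antagonist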
An asterisk follows results filed as active; . = not tested or not shown. An excerpt weighted towards active compounds, which were near 4.6% of everything screened.

SMILES | CHO parental Ca | TAAR1 antagonist | OX1R antag-1 | GPR7 antag | TAAR1 agonist | OX1R antag-2
CC1CC(C)CN(C(=S)Nc2ccc(SC(F)F)cc2)C1 (centres undefined) | -9 | 15 | 5 | 4 | 41* | 19
Cc1ccsc1C(=O)Nc1ccc(OCc2ccccc2)cc1 | 15 | 54* | -8 | 7 | 17 | 41
O=C(COc1ccc2ccccc2c1)N1CCN(C(=O)c2ccc([N+](=O)[O-])cc2)CC1 | -8 | 9 | -19 | 0 | 2 | 14
COc1ccc(CN(C(=O)Cn2nnc(-c3ccc(C)o3)n2)C(C(=O)NCC2CCCO2)c2ccco2)cc1 (centres undefined) | -16 | -9 | -26 | 8 | 10 | 8
Cc1ccnc(NC(=O)c2cc([N+](=O)[O-])cc([N+](=O)[O-])c2)c1 | -7 | 10 | -17 | -12 | 5 | 17
COc1ccccc1CCN1CCCC(CN(C)C(=O)c2ccoc2)C1 (centres undefined) | -9 | -13 | -8 | -4 | 1 | -2
Cc1cccc(NC(=O)Nc2ccc3c(c2)N(C)C(=O)CS3)n1 | -15 | 37 | -14 | -10 | 10 | 10
CN1C(=O)COc2ccc(C(=O)c3oc4ccccc4c3-c3cnc4c(c3)COc3ccccc3-4)cc21 | . | . | . | 0 | . | .
CCN(CC(=O)Nc1cc(Cl)ccc1C)C(=O)C1CCCCC1 | 6 | -1 | -19 | 7 | 0 | 23
C/C(=N\Nc1cccc2cccnc12)c1ccccn1 | -6 | -30 | -9 | -2 | -2 | 43*
COc1ccc(Cc2n[nH]c(=S)n2NC(=O)Nc2ccc(Cl)c(Cl)c2)cc1 | 52* | -27 | 30 | 15 | 12 | 58*
O=C(CN1C(=O)/C(=C/c2ccccc2F)Sc2ccccc21)NCCCN1CCOCC1 | -23 | 8 | -25 | 2 | 1 | 13
CCOC(=O)c1snc2c(=O)[nH]cnc12 | 4 | -5 | -1 | -8 | 19 | 42*
Cc1ccc2[nH]c3c(N4CCc5ccccc5C4)ncnc3c2c1 | 64* | 36 | 51* | 13 | 13 | 82*
O=C(c1ccc(Cl)c(S(=O)(=O)N2CCCCCC2)c1)N1CCN(c2ccccn2)CC1 | -13 | 33 | -6 | 21* | 15 | 9
CC(=O)c1c(C)n([O-])c2ccc(C)cc2[n+]1=O | -4 | -19 | 2 | -2 | 2 | 41*
COc1cc(/C=C/c2nc3ccccc3c(=O)[nH]2)ccc1O | . | -11 | . | . | 7 | .
COc1ccc2[nH]c3c(c2c1)CCN1C(=O)N([C@@H](C)C(=O)NCc2c(F)cccc2Cl)C(=O)[C@]31C | -11 | 2 | -10 | 9 | 2 | 24
Cn1c(C(=O)Nc2ccc3c(c2)OCO3)cc2c(=O)n(C)c3ccccc3c21 | -7 | -1 | -11 | -8 | 1 | 12
CSCCC(NC(=O)c1ccc([N+](=O)[O-])cc1Cl)C(=O)OCC(=O)NC(=O)CN1CCCC1=O (centres undefined) | -8 | -3 | -1 | . | 0 | 56*
O=C1C(Oc2ccc(Cl)cc2)C(c2ccc3c(c2)OCO3)N1CC1CCCO1 (centres undefined) | -6 | 50* | -24 | 5 | 14 | 19
N/C(=N\c1nc2ccccc2o1)NC(=O)c1ccccc1 | -34 | -5 | -28 | 4 | 16 | 11
COc1cc(/C=C2\SC(=S)N(Nc3ccccc3)C2=O)ccc1O | 42* | 57* | 40 | 13 | 54* | 21
CC(OC(=O)c1cc(-c2cccnc2)nc2ccccc12)C(=O)Nc1ccc2ccccc2c1 (centres undefined) | -25 | 51* | -22 | -3 | 9 | 20
CN(CCc1ccccn1)C(=S)Nc1cccc(S(=O)(=O)N(C)C)c1 | -8 | -5 | -10 | -7 | 32 | 0
SMILES | CHO parental Ca | TAAR1 antagonist | OX1R antag-1 | GPR7 antag | TAAR1 agonist | OX1R antag-2
CC1CCCN(S(=O)(=O)c2cc(C(=O)NCCc3ccc(S(N)(=O)=O)cc3)ccc2Cl)C1 (centres undefined) | . | 50* | . | . | 16 | .
CCCN(C(=O)c1cc(S(=O)(=O)N2CCN(CC)CC2)ccc1Cl)C1CCS(=O)(=O)C1 (centres undefined) | . | -9 | . | . | 3 | .
CC(=O)N(C)c1ccc(NC(=S)Nc2ccccc2)cc1 | -16 | 1 | -14 | 9 | 6 | 13
COc1cc2cc(c1Cl)N(C)C(=O)CC(OC(=O)C(C)N(C)C(C)=O)C1(C)OC1C(C)C1CC(O)(NC(=O)O1)C(OC)C=CC=C(C)C2 (centres undefined) | . | -4 | . | . | 0 | .
COc1cc(Cl)ccc1OCc1cc(C(=O)N2C[C@H]3CC[C@H]2C3)no1 | -9 | -7 | -16 | -14 | 3 | 11
CCCNC(=O)/C(C#N)=C1\N=C(NC(=O)c2ccco2)c2ccccc21 | -2 | -6 | -6 | 6 | 1 | 47*
CCCCc1cc(=O)oc2cc(OC3CCCCC3=O)ccc12 (centres undefined) | 6 | -10 | -12 | 5 | 0 | 6
O=S1(=O)N(Cc2ccccc2F)CCCN1Cc1c(F)cccc1Cl | 66* | 11 | 36 | -13 | -1 | 16
COc1cccc(NC(=S)NC(C)c2ccc(OC)c(OC)c2)c1 (centres undefined) | -11 | 2 | -16 | -13 | 8 | 75*
O=C(N/N=C/c1ccc(F)cc1)c1ccc(OCc2ccccc2)cc1 | -7 | -2 | -4 | 2 | 0 | 2
O=C(Nc1ccccc1Cc1ccccc1)c1ccccc1NS(=O)(=O)c1ccc(Cl)s1 | 24 | 33 | 28 | 18 | 4 | 77*
O=C1/C(=C\c2ccc([N+](=O)[O-])cc2)CCc2ccccc21 | -9 | -29 | -3 | -10 | 0 | 9
CC(C)NC(=O)c1noc2cc([N+](=O)[O-])ccc12 | -5 | -5 | -15 | -5 | 10 | 67*
COc1ccccc1NC(=O)C(=N\O)/C(C)=N/O | -4 | -22 | -10 | 3 | 1 | 13
O=C(O)c1ccc(Nc2ccc3nonc3c2[N+](=O)[O-])cc1 | -7 | -2 | 9 | -9 | 5 | 57*
COc1cccc2c1O/C(=N\O)C(C(=O)Nc1cccc(Br)c1)C2 (centres undefined) | . | -6 | . | -5 | 3 | .
CC(=O)c1cn(CCOc2ccccc2C)c2ccccc12 | 41* | 27 | 22 | 26 | 10 | 37
CC1(C)N=C(N)N=C(N)N1c1ccc(OCC(=O)N2CCOCC2)c(Cl)c1 | . | -17 | . | . | 3 | .
CCOC(=O)c1ccc(NC(=O)CNNC(=O)COc2ccccc2C)cc1 | -16 | -18 | 5 | . | 1 | 14
CNC(=O)C(C#N)(Cc1cc(C(C)=O)ccc1OC)Cc1cc(C(C)=O)ccc1OC | -23 | 7 | -24 | 0 | 2 | 34
